One may read the EC50 as the concentration giving half of the maximal effect.

25 compounds from ChEMBL document CHEMBL4699581, “Design, synthesis, and biological evaluation of N-arylpiperazine derivatives as interferon inducers” (Bioorg Med Chem Lett, 2020) can be followed below.

Assay type in all cases: cell-based
The test system of data set [1] is THP-1. In words: Induction of type-1 IFN signalling in human THP-1 cells assessed as increase in type-1 interferon-induced ISG54-ISRE promoter activity by measuring increase in transcriptional activity of luciferase reporter gene at 40 uM by secreted luciferase reporter gene assay relative to control. As to conditions: filed as activator. An outline of the steps:
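THP-1 monocytes carry an ISRE reporter (ISG54 minimal promoter with five ISRE elements) that drives a secreted luciferase. Each compound was tested at 40 μM. Luminescence was read and expressed as relative units normalized to a DMSO control, as mean ± standard deviation.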
Background: In a reporter assay the amount or activity of a reporter protein is the signal.

Data set [2] can be described thus: Cytotoxicity against human THP-1 cells assessed as cell viability at 40 uM relative to control. Particulars: read-out: Activity. An outline of the steps:
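THP-1 viability was measured in parallel with the ISRE reporter readout after treatment with 40 μM of each compound. Results are given as mean ± standard deviation.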

For data set [3], the system named is THP-1. Put plainly: Induction of type-1 IFN signalling in human THP-1 cells assessed as increase in IFNbeta secretion at 20 uM by ELISA. Particulars: filed as activator. An outline of the steps: (§1)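 IFNβ and IP-10 released extracellularly from treated THP-1 cells were quantified by ELISA.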
(In general: ELISA stands for enzyme-linked immunosorbent assay.)

For data set [4], the system named is THP-1. In words: Induction of type-1 IFN signalling in human THP-1 cells assessed as increase in IP-10 secretion at 20 uM by ELISA. Particulars: filed as activator. An outline of the steps:
as §1

The test system of data set [5] is THP-1. In words: Induction of type-1 IFN signalling in human THP-1 cells assessed as increase in IFN-stimulated IFNbeta mRNA expression at 50 uM by qPCR analysis. As to conditions: filed as activator. A general note: Real-time PCR tracks product formation cycle by cycle.
The test system of data set [6] is THP-1. Put plainly: Induction of type-1 IFN signalling in human THP-1 cells assessed as increase in IFN-stimulated CXCL10 mRNA expression at 50 uM by qPCR analysis. As to conditions: filed as activator.
Data set [7] deals with THP-1. In words: Induction of type-1 IFN signalling in human THP-1 cells assessed as increase in IFN-stimulated IRF7 mRNA expression at 50 uM by qPCR analysis. Particulars: filed as activator.
Data set [8] has as its system THP-1. Put plainly: Induction of type-1 IFN signalling in human THP-1 cells assessed as increase in IFN-stimulated IFIT3 mRNA expression at 50 uM by qPCR analysis. As to conditions: filed as activator.
Data set [9] has as its system THP-1. In words: Induction of type-1 IFN signalling in human THP-1 cells assessed as increase in IFN-stimulated OAS1 mRNA expression at 50 uM by qPCR analysis. Particulars: filed as activator.
A short description of data set [10]: Induction of type-1 IFN signalling in human THP-1 cells assessed as increase in type-1 IFN-induced ISG54-ISRE promoter activity by measuring increase in transcriptional activity of luciferase reporter gene by secreted luciferase reporter gene assay. An outline of the steps: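 The THP-1 secreted-luciferase ISRE reporter (ISG54 minimal promoter plus five ISREs) was tested across a dose range. Luminescence was read as fold change over control. EC50 was calculated and Emax was interpolated from the dose-response curve.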

Data set [11] has as its system THP-1. Put plainly: Cytotoxicity against human THP-1 cells assessed as cell viability at 2.5 to 40 uM. As to conditions: thp-1, 40 µM, dose 2.5-40 µM. An outline of the steps: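 THP-1 viability was tested across a range of treatment concentrations up to 40 µM, alongside the ISRE reporter dose-response.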

The source made the active and inactive calls. No cut-off for these calls is given here.

On to `S=C(Nc1ccc(Cl)cc1)N1CCN(c2cccc(Cl)c2Cl)CC1`, for which the Activity in the data set with THP-1 [1] was determined as 1.2 RU. Besides, in [2], the viability at 40 µM was 99%.

Consider `COc1ccc(NC(=O)N2CCN(c3cccc(Cl)c3Cl)CC2)cc1`, for which the Activity in the data set with THP-1 [1] was 3.3 RU. In addition, the viability at 40 µM in data set [2] was 98%.

`O=C(Nc1ccc([N+](=O)[O-])cc1)N1CCN(c2cccc(Cl)c2Cl)CC1`: the Activity in the data set with THP-1 [1] came to 1 RU. Moreover, the viability at 40 µM in [2] came out at 90%.

In the case of `COc1cccc(NC(=O)N2CCN(c3cccc(Cl)c3Cl)CC2)c1`, the Activity with THP-1 [1] came to 2.7 RU. Besides, the viability at 40 µM in data set [2] turned out to be 87%.

Take `CCCCCCCCCCCCC(=O)N1CCN(c2cccc(Cl)c2Cl)CC1`: in the data set on THP-1 [1], the Activity came to 1.3 RU. Also, in data set [2], the viability at 40 µM was 89%.

With `O=C(c1cccc(C(F)(F)F)c1)N1CCN(c2cccc(Cl)c2Cl)CC1`, the Activity in the data set with THP-1 [1] worked out at 2.8 RU. For the same compound, in data set [2], the viability at 40 µM is 105%.

For the compound `O=C(Cc1cc(F)c(F)cc1F)N1CCN(c2cccc(Cl)c2Cl)CC1`, the Activity in the data set on THP-1 [1] was found to be 2.8 RU. Also, the viability at 40 µM in data set [2] came out at 101%.

Turning to `O=C(Nc1ccc(OC(F)(F)F)cc1)N1CCN(c2cccc(Cl)c2Cl)CC1`, the Activity in the data set on THP-1 [1] came out at 4.2 RU. In addition, in data set [2], the viability at 40 µM is 96%.

As to `O=C(Nc1cccc(C(F)(F)F)c1)N1CCN(c2cccc(Cl)c2Cl)CC1`, the Activity in the data set on THP-1 [1] turned out to be 3.3 RU. Further, the viability at 40 µM in [2] worked out at 76%.

With `COc1ccc(C(=O)N2CCN(c3cccc(Cl)c3Cl)CC2)cc1`, the Activity in the data set with THP-1 [1] was 3.7 RU. Moreover, the viability at 40 µM in data set [2] turned out to be 81%.

For the compound `O=C(CCc1ccccc1C(F)(F)F)N1CCN(c2cccc(Cl)c2Cl)CC1`, in the data set on THP-1 [1], the Activity was found to be 2.5 RU. In addition, the viability at 40 µM in data set [2] amounted to 96%.

`O=[N+]([O-])c1ccc(NC(=S)N2CCN(c3cccc(Cl)c3Cl)CC2)cc1`: the Activity in the data set on THP-1 [1] worked out at 1.1 RU. Besides, the viability at 40 µM in data set [2] is 97%.

Regarding `O=C(Nc1cccc(OC(F)(F)F)c1)N1CCN(c2cccc(Cl)c2Cl)CC1`, in the data set on THP-1 [1], the Activity came to 3 RU. The viability at 40 µM in data set [2] was determined as 70%.

Take `O=C(Nc1ccc(C(F)(F)F)cc1)N1CCN(c2cccc(Cl)c2Cl)CC1`: the Activity in the data set with THP-1 [1] is 3.9 RU. Also, the viability at 40 µM in data set [2] turned out to be 61%.

`O=C(c1cnccn1)N1CCN(c2cccc(Cl)c2Cl)CC1`: the Activity with THP-1 [1] is 2.5 RU. In addition, in [2], the viability at 40 µM turned out to be 89%.

On to `S=C(Nc1ccc(Br)cc1)N1CCN(c2cccc(Cl)c2Cl)CC1`, for which, in the data set with THP-1 [1], the Activity amounted to 0.4 RU. Further, in data set [2], the viability at 40 µM was 46%.

With `O=C(c1ccc(Cl)cc1Cl)N1CCN(c2cccc(Cl)c2Cl)CC1`, the Activity in the data set with THP-1 [1] worked out at 2.3 RU. Also, the viability at 40 µM in [2] was determined as 86%.

In the case of `COc1cc(OC)cc(C(=O)N2CCN(c3cccc(Cl)c3Cl)CC2)c1`, in the data set on THP-1 [1], the Activity stood at 1.9 RU. For the same compound, the viability at 40 µM in data set [2] was determined as 83%.

In the case of `Cc1cc([N+](=O)[O-])ccc1C(=O)N1CCN(c2cccc(Cl)c2Cl)CC1`, the Activity in the data set with THP-1 [1] turned out to be 1.4 RU. In addition, the viability at 40 µM in data set [2] was 84%.

For the compound `CC(C)NC(=S)N1CCN(c2cccc(Cl)c2Cl)CC1`, in the data set with THP-1 [1], the Activity is 1.2 RU. In data set [2], the viability at 40 µM was 84%.

Take `O=C(Nc1ccc(F)cc1)N1CCN(c2cccc(Cl)c2Cl)CC1`: the Activity with THP-1 [1] amounted to 2.1 RU. Moreover, in data set [2], the viability at 40 µM stood at 95%.

On to `O=C(c1ccc(C(F)(F)F)cc1)N1CCN(c2cccc(Cl)c2Cl)CC1`, for which the Activity in the data set with THP-1 [1] turned out to be 1.8 RU. In addition, the viability at 40 µM in data set [2] was determined as 90%.

Consider `COc1cc(CC(=O)N2CCN(c3cccc(Cl)c3Cl)CC2)cc(OC)c1OC`, for which the Activity with THP-1 [1] is 5.2 RU; in the data set on THP-1 [11], “Non-Toxic”. The viability at 40 µM in data set [2] amounted to 98%. In addition, the result with THP-1 [3], in the data set with THP-1 [4], in the data set on THP-1 [5], in the data set with THP-1 [6], in the data set with THP-1 [7] and in the data set on THP-1 [8] was Active. For the same compound, the outcome in the data set on THP-1 [9] was Active. In [10], the EC50 worked out at 13.1 µM.

As to `S=C(Nc1cccc(Br)c1)N1CCN(c2cccc(Cl)c2Cl)CC1`, the Activity in the data set on THP-1 [1] was found to be 1.5 RU. Moreover, in data set [2], the viability at 40 µM was 85%.

`Fc1ccc(NC(=S)N2CCN(c3cccc(Cl)c3Cl)CC2)cc1`: the Activity with THP-1 [1] worked out at 1.3 RU. For the same compound, in [2], the viability at 40 µM came to 81%.
